The target in experiment [1] is T1, Dopamine receptor (Bos taurus) (UniProt Q95136+P20288). The experiment can be described thus: In vitro ability to enhance the binding of [3H]ADTN to dopamine receptor obtained from bovine caudate membranes at a concentration of 10E-12 M. The method in brief:
(§1)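 Striatal synaptosomal membranes from bovine caudate incubated with [3H]ADTN with or without (control) peptide at 10^-12–10^-4 M, in triplicate, 37°C for 10 min, no preincubation; filtered, filters counted by liquid scintillation. Nonspecific binding defined with 10 μM (+)-butaclamol. Result expressed as percent enhancement over control; average ± SEM of three or four experiments; unpaired t-test on dpm.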

Experiment [2] has as its target T1, Dopamine receptor (Bos taurus). The experiment can be described thus: In vitro ability to enhance the binding of [3H]ADTN to dopamine receptor obtained from bovine caudate membranes at a concentration of 10E-4 M. Put shortly:
as §1

Experiment [3] has the same target. Nature of the experiment: In vitro ability to enhance the binding of [3H]ADTN to dopamine receptor obtained from bovine caudate membranes at a concentration of 10E-5 M. The method in brief: as §1
Experiment [4] has the same target. The experiment can be described thus: In vitro ability to enhance the binding of [3H]ADTN to dopamine receptor obtained from bovine caudate membranes at a concentration of 10E-6 M. The method in brief:
as §1

The target is the same in experiment [5]. Nature of the experiment: In vitro ability to enhance the binding of [3H]-ADTN to dopamine receptor obtained from bovine caudate membranes at a concentration of 10E-7 M. Put shortly:
as §1

The target is the same in experiment [6]. Nature of the experiment: In vitro ability to enhance the binding of [3H]ADTN to dopamine receptor obtained from bovine caudate membranes at a concentration of 10E-8 M. The method in brief:
as §1

For experiment [7] the target is unchanged. Nature of the experiment: In vitro ability to enhance the binding of [3H]ADTN to dopamine receptor obtained from bovine caudate membranes at a concentration of 10E-9 M. The method in brief: as §1
For experiment [8] the target is unchanged. Nature of the experiment: In vitro ability to enhance the binding of [3H]ADTN to dopamine receptor obtained from bovine caudate membranes at a concentration of 10E-10 M. Put shortly: as §1
For experiment [9] the target is unchanged. Nature of the experiment: In vitro ability to enhance the binding of [3H]-ADTN to dopamine receptor obtained from bovine caudate membranes at a concentration of 10E-11 M. The method in brief:
as §1

The record followed here is ChEMBL document CHEMBL1126940, “Synthesis and dopamine receptor modulating activity of lactam conformationally constrained analogues of Pro-Leu-Gly-NH2” (J Med Chem, 1993).

Molecules are shown by their SMILES. Residues, ends and D or L forms follow the SMILES beside them.

`NC(=O)CN1OC[C@H](NC(=O)C2CCCN2)C1=O` (some centres not stated): the Increase in experiment [1] was 2%; in [2] it was 7%; in experiment [3], 37%; in experiment [4], 54%; in experiment [5], 30%; in [6], 14%. Besides, the Increase is 6.8% in experiment [7], 2.5% in experiment [8] and 2% in experiment [9].
Regarding `CC(C)C[C@H](NC(=O)[C@@H]1CCCN1)C(=O)NCC(N)=O` (H-Pro-Leu-Gly-NH2), the Increase in experiment [4] is 27%.
`NC(=O)CN1CCC[C@@H](NC(=O)C2CCCN2)C1=O` (some centres not stated): the Increase in experiment [1] worked out at 2%; in [3], 18%; in experiment [4], 43%; in experiment [5], 16%; in experiment [6], 11%; in experiment [7], 4%. Further, the Increase in experiment [8] worked out at 3%; in experiment [9], 4%.
As for `NC(=O)CN1C[C@H](NC(=O)C2CCCN2)C1=O` (some centres not stated), the Increase in experiment [1] came out at 1.5%; in [2], 9.5%; in [3], 22%; in [4], 27%; in experiment [5] it was 8%; in [6] it was 5%. The Increase in [7] worked out at 3.9%; in experiment [8], 2.5%.
With `NC(=O)CN1C(=O)C[C@H](NC(=O)C2CCCN2)C1=O` (some centres not stated), the Increase in experiment [1] was 4%; in experiment [2] it was 13%; in experiment [3] it was 33%; in [4], 38%; in [5], 42%; in [6], 13.5%. Moreover, the Increase in [7] came to 4.6%; in experiment [8], 3.3%; in [9], 5.5%.
In the case of `NC(=O)CN1CCCC[C@@H](NC(=O)C2CCCN2)C1=O` (some centres not stated), the Increase in experiment [2] was determined as 17%; in experiment [3] it was 27%; in experiment [4], 61%; in [5], 38%; in experiment [6], 35%; in experiment [7], 30%. Further, the Increase was determined as 15% in experiment [8] and 8% in experiment [9].
For `NC(=O)CN1CC[C@H](NC(=O)C2CCCN2)C1=O` (some centres not stated), the Increase in experiment [1] was found to be 2.2%; in experiment [2], 1.4%; in [3], 1.6%; in [4] it was 2.8%; in [5] it was 5.6%; in experiment [6], 9.2%. The Increase in [7] came out at 23%; in experiment [8], 24.4%; in [9], 12%.
